Reference: ChEMBL document CHEMBL1143086, “Novel HCV NS5B polymerase inhibitors derived from 4-(1',1'-dioxo-1',4'-dihydro-1'lambda(6)-benzo[1',2',4']thiadiazin-3'-yl)-5-hydroxy-2H-pyridazin-3-ones. Part 3: Further optimization of the 2-, 6-, and 7'-substituents and initial pharmacokinetic assessments” (Bioorg Med Chem Lett, 2008)
In brackets after ≈: the same amount, converted by molar mass.

Key:
[1] = Aqueous solubility at pH 7.4; assay type: physicochemical; conditions: buffer
In short: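 Solubility determined in water at pH 7.4.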

[2] = Ratio of drug level in liver to plasma in Sprague-Dawley rat at 3 mg/kg, po after 8 hrs; assay type: ADME, organism-based; design: dose 3 mg/kg, route oral; conditions: liver and plasma
In short: (§1)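 Sprague–Dawley rats were given a single 3 mg/kg dose iv or po. Plasma and liver concentrations were measured at 1, 4, 8 and 12 h. Liver was not sampled at 1, 4 or 8 h after iv dosing. Liver-to-plasma concentration ratio was calculated at each time point.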

[3] = Volume of distribution at steady state in iv dosed Sprague-Dawley rat; assay type: ADME, organism-based; conditions: in vivo, read-out: Vdss
In short: (§2)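 Sprague–Dawley rats got a single 3 mg/kg dose iv or po, with n = 12 (po) and 3 (iv). Plasma concentrations were followed over time to derive PK parameters.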

[4] = Ratio of drug level in liver to plasma in Sprague-Dawley rat at 3 mg/kg, po after 4 hrs; assay type: ADME, organism-based; design: dose 3 mg/kg, route oral; conditions: liver and plasma; in short: as §1
Cynomolgus monkey [5] = test: AUC (0 to infinity) in cynomolgus monkey at 5 mg/kg, iv; assay type: ADME, organism-based, Macaca fascicularis, Plasma; design: time infinity, dose 5 mg/kg, route intravenous; conditions: in vivo
Rattus norvegicus [6] = test: AUC (0 to infinity) in iv dosed Sprague-Dawley rat; assay type: ADME, organism-based, Plasma; design: time infinity, route intravenous; conditions: in vivo; in short: as §2
[7] = Oral bioavailability in cynomolgus monkey at 5 mg/kg; assay type: ADME, organism-based, Macaca fascicularis; conditions: in vivo
Rattus norvegicus [8] = test: AUC (0 to infinity) in po dosed Sprague-Dawley rat; assay type: ADME, organism-based, Plasma; design: time infinity, route oral; conditions: in vivo; in short: as §2
Cynomolgus monkey [9] = test: AUC (0 to infinity) in cynomolgus monkey at 5 mg/kg, po; assay type: ADME, organism-based, Macaca fascicularis, Plasma; design: time infinity, dose 5 mg/kg, route oral; conditions: in vivo
[10] = Apparent permeability from apical to basolateral side in human Caco-2 cells at 10 uM; assay type: ADME, cell-based
[11] = Volume of distribution at steady state in cynomolgus monkey at 5 mg/kg, iv; assay type: ADME, organism-based, Macaca fascicularis; design: dose 5 mg/kg, route intravenous; conditions: in vivo, read-out: Vdss
[12] = Ratio of drug level in liver to plasma in Sprague-Dawley rat at 3 mg/kg, po after 1 hr; assay type: ADME, organism-based; design: dose 3 mg/kg, route oral; conditions: liver and plasma; in short: as §1
[13] = Oral bioavailability in Sprague-Dawley rat; assay type: ADME, organism-based; conditions: in vivo; in short: as §2
[14] = Ratio of drug level in liver to plasma in Sprague-Dawley rat at 3 mg/kg, iv after 12 hrs; assay type: ADME, organism-based; design: dose 3 mg/kg, route intravenous; conditions: liver and plasma; in short: as §1
[15] = Ratio of drug level in liver to plasma in Sprague-Dawley rat at 3 mg/kg, po after 12 hrs; assay type: ADME, organism-based; design: dose 3 mg/kg, route oral; conditions: liver and plasma; in short: as §1

Structure (SMILES) | solubility [1] [µM] | Kp at 8 h [2] | Vd [3] [L/kg] | Kp at 4 h [4] | AUC (Cynomolgus monkey [5]) [ng·h/mL] | AUC (Rattus norvegicus [6]) [ng·h/mL] | bioavailability [7] [%] | AUC (Rattus norvegicus [8]) [ng·h/mL] | AUC (Cynomolgus monkey [9]) [ng·h/mL] | Papp A→B at 10 µM [10] [×10⁻⁶ cm/s] | Vd [11] [L/kg] | Kp at 1 h [12] | bioavailability [13] [%] | Kp at 12 h [14] | Kp at 12 h [15]
CC(C)CCn1nc(-c2cccs2)c(O)c(C2=Nc3ccc(NS(C)(=O)=O)cc3S(=O)(=O)N2)c1=O | 55 (≈ 29.6 µg/mL) | 78 | 0.453 | 243 | 10500 | 3630 | 1 | 27 | 124 | 0.016 | 0.096 | 431 | 1 | 4 | 64
CC(C)(C)CCn1nc(-c2cccs2)c(O)c(C2=Nc3ccc(NS(C)(=O)=O)cc3S(=O)(=O)N2)c1=O | 44 (≈ 24.3 µg/mL) |  |  |  | 17600 |  | 1 |  | 241 | 0.06 | 0.039 |  |  |  | 
